The nature of experiment [1]: Displacement of [125I]-Ang2 from AT2 receptor in porcine uterine myometrial membranes after 1.5 hrs by gamma scintillation gamma scintillation counting analysis. More on the design: species or system Sus scrofa. In a few lines: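 Pig uterine myometrial membranes (10 mg original tissue per tube) with 1 μM losartan to block AT1. Incubated 25 °C for 1.5 h, then filtered and counted by γ-counter. Nonspecific binding with 1 μM Ang II.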
(In general: Loss of bound radioactivity is the signal in a displacement assay; it reports binding, not function.)

The test system of experiment [2] is NG108-15. In words: Antagonist activity at AT2 receptor in mouse/rat NG108-15 cells assessed as inhibition of angiotensin-2 induced neurite growth at 10 nM after 3 days in presence of angiotensin-2 by phase contrast microscopic analysis. Type of experiment: cell-based. In a few lines: (§1)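 NG108-15 cells seeded at 3.6 × 10^4 per 35 mm dish. Compound given once daily for 3 days, starting 24 h after plating, 30 min before 100 nM Ang II. On day 4, phase-contrast micrographs were taken. Cells bearing a neurite longer than the cell body were counted as % of at least 400 cells. Three independent experiments in duplicate, two-way ANOVA.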

The subject of experiment [3] is NG108-15. In words: Antagonist activity at AT2 receptor in mouse/rat NG108-15 cells assessed as inhibition of angiotensin-2 induced neurite growth at 100 nM after 3 days in presence of angiotensin-2 by phase contrast microscopic analysis. It is filed as cell-based. The method in brief:
as §1

The subject of experiment [4] is NG108-15. In words: Agonist activity at AT2 receptor in mouse/rat NG108-15 cells assessed as neurite growth at 10 nM after 3 days in presence of PD123319 by phase contrast microscopic analysis. It is filed as cell-based. The method in brief:
(§2)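 NG108-15 neuroblastoma x glioma cells, passages 18–25, in DMEM with 10% FBS and HAT at 37 °C, 7% CO2. Seeded at 3.6 × 10^4 cells per 35 mm dish. Dosed once daily for 3 days starting 24 h after plating; where used, 10 μM PD 123319 was added 30 min before compound. On day 4, phase-contrast micrographs were taken. Cells with a neurite longer than the cell body were scored as % of at least 400 cells. Three independent experiments in duplicate, two-way ANOVA.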

Experiment [5] concerns NG108-15. In words: Agonist activity at AT2 receptor in mouse/rat NG108-15 cells assessed as neurite growth at 10 nM after 3 days by phase contrast microscopic analysis. It is filed as cell-based. In a few lines:
as §2

Active and inactive are the calls of the source. The rule behind the calls is not given here.

On to `CCCCOC(=O)NS(=O)(=O)c1ccc2c(c1-c1cccc(Cn3ccnc3)c1)CCC2C(C)C` (stereo in doubt; 8b) [listing 1 of 2 here], for which the Ki in experiment [1] is 53.5 nM. `CCCCOC(=O)NS(=O)(=O)c1cc2c(cc1-c1cccc(Cn3ccnc3)c1)CCC2C(C)C` (single isomer, unassigned; (+)) [listing 1 of 2 here]: the inhibition entry in the experiment on NG108-15 [2] and in the experiment with NG108-15 [3] was “Active” each time. As for `CCCCOC(=O)NS(=O)(=O)c1ccc2c(c1-c1ccc(Cn3ccnc3)cc1)CCC2C(C)C` (single isomer, unassigned; (-)) [listing 1 of 2 here], the outcome with NG108-15 [4] was inactive. Further, the result in the experiment with NG108-15 [5] was Active. Take `CCCCOC(=O)NS(=O)(=O)c1ccc2c(c1-c1ccc(Cn3ccnc3)cc1)CCC2C(C)C` (single isomer, unassigned; (+)) [listing 1 of 2 here]: the inhibition entry with NG108-15 [2] and in the experiment with NG108-15 [3] was “Active” each time. On to `CCCCOC(=O)NS(=O)(=O)c1ccc2c(c1-c1ccc(Cn3ccnc3)cc1)CCC2C(C)C` (single isomer, unassigned; (+)) [listing 2 of 2 here], for which the Ki in experiment [1] worked out at 2.8 nM. Same read-out and setting: as for `CCCCOC(=O)NS(=O)(=O)c1cc2c(cc1-c1cccc(Cn3ccnc3)c1)CCC2C(C)C` (single isomer, unassigned; (+)) [listing 2 of 2 here], the figure is 3.2 nM. As for `CCCCOC(=O)NS(=O)(=O)c1cc2c(cc1-c1cccc(Cn3ccnc3)c1)CCC2C(C)C` (single isomer, unassigned; (-)) [listing 1 of 2 here], in the experiment with NG108-15 [4], the result was inactive. The outcome with NG108-15 [5] was Active.

With `CCCCOC(=O)NS(=O)(=O)c1ccc2c(c1-c1cccc(Cn3ccnc3)c1)CCC2C(C)C` (stereo in doubt; 8b) [listing 2 of 2 here], the inhibition result in the experiment on NG108-15 [2] and with NG108-15 [3] was “Active” throughout. Regarding `CCCCOC(=O)NS(=O)(=O)c1cc2c(cc1-c1ccc(Cn3ccnc3)cc1)CCC2C(C)C` (single isomer, unassigned; (+)) [listing 1 of 2 here], in experiment [1], the affinity, expressed as Ki, was 2.2 nM. Still for that read-out and setting: as for `CCCCOC(=O)NS(=O)(=O)c1ccc2c(c1-c1ccc(Cn3ccnc3)cc1)CCC2C(C)C` (single isomer, unassigned; (-)) [listing 2 of 2 here], the figure is 127 nM.

Consider `CCCCOC(=O)NS(=O)(=O)c1cc2c(cc1-c1ccc(Cn3ccnc3)cc1)CCC2C(C)C` (single isomer, unassigned; (+)) [listing 2 of 2 here], for which the outcome with NG108-15 [4] was inactive. Further, the outcome in the experiment with NG108-15 [5] was Active. On to `CCCCOC(=O)NS(=O)(=O)c1ccc2c(c1-c1cccc(Cn3ccnc3)c1)CCC2C(C)C` (single isomer, unassigned; (-)) [listing 1 of 2 here], for which the inhibition result with NG108-15 [2] and in the experiment with NG108-15 [3] was “Active” each time. Turning to `CCCCOC(=O)NS(=O)(=O)c1cc2c(cc1-c1ccc(Cn3ccnc3)cc1)CCC2C(C)C` (single isomer, unassigned; (-)) [listing 1 of 2 here], the Ki in experiment [1] was 5.9 nM. Turning to `CCCCOC(=O)NS(=O)(=O)c1cc2c(cc1-c1ccc(Cn3ccnc3)cc1)CCC2C(C)C` (single isomer, unassigned; (-)) [listing 2 of 2 here], in the experiment with NG108-15 [4], the outcome was inactive. In the experiment with NG108-15 [5], the outcome was Active. Turning to `CCCCOC(=O)NS(=O)(=O)c1ccc2c(c1-c1cccc(Cn3ccnc3)c1)CCC2C(C)C` (single isomer, unassigned; (-)) [listing 2 of 2 here], the Ki in experiment [1] was 223 nM.

Turning to `CCCCOC(=O)NS(=O)(=O)c1cc2c(cc1-c1cccc(Cn3ccnc3)c1)CCC2C(C)C` (single isomer, unassigned; (-)) [listing 2 of 2 here], the Ki in experiment [1] came to 7 nM.

The Ki is the equilibrium dissociation constant of an inhibitor or competing ligand from its target. Low values mean higher affinity, high ones lower affinity.

Source of the values: ChEMBL document CHEMBL4373685, “High affinity rigidified AT2 receptor ligands with indane scaffolds” (Medchemcomm, 2019).
